Reference: ChEMBL document CHEMBL4665801, “Pyrazole-Based Lactate Dehydrogenase Inhibitors with Optimized Cell Activity and Pharmacokinetic Properties” (J Med Chem, 2020)
Activity calls are given as the source filed them. The rule behind the calls is not given here.

Columns and labels:
[1] = organism: Sus scrofa; test: Inhibition of porcine heart MDH using malic acid as substrate preincubated for 10 mins followed by substrate addition and measured after 5 mins by resazurin based fluorescence based assay; conditions: time 15.0 min
[2] = target: T1, L-lactate dehydrogenase A chain (Homo sapiens, UniProt P00338); test: Inhibition of LDHA in human MIA PaCa-2 cells assessed as decrease in lactate production incubated for 2 hrs by lactate oxidase-coupled fluorescence based assay; format: cell-based
[3] = target: T1, L-lactate dehydrogenase A chain; test: Inhibition of GS[HiBiT]GS-tagged LDHA (unknown origin) expressed in HEK-293T cells measured after 1 hr by […]; format: cell-based
Summary of the method: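 HEK293T cells were transiently transfected for 24 h with CMV-driven LDHA carrying a C-terminal GS[HiBiT]GS tag, then reseeded at 2500 cells/well in DPBS with Ca/Mg and 1 g/L glucose. […] Cells were lysed with NP40, and 11S (100 nM final) plus furimazine was added.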

[4] = target: T1, L-lactate dehydrogenase A chain; test: Inhibition of recombinant human LDHA using sodium pyruvate as substrate preincubated for 5 mins followed by diaphorase/resazurin addition and measured after 20 mins by fluorescence based assay
[5] = target: L-lactate dehydrogenase B chain (Homo sapiens) (UniProt P07195); test: Inhibition of recombinant human LDHB using sodium pyruvate as substrate preincubated for 5 mins followed by diaphorase/resazurin addition and measured after 20 mins by fluorescence based assay
L-lactate dehydrogenase B chain (Homo sapiens), sequence (P07195 2-334 limits assumed): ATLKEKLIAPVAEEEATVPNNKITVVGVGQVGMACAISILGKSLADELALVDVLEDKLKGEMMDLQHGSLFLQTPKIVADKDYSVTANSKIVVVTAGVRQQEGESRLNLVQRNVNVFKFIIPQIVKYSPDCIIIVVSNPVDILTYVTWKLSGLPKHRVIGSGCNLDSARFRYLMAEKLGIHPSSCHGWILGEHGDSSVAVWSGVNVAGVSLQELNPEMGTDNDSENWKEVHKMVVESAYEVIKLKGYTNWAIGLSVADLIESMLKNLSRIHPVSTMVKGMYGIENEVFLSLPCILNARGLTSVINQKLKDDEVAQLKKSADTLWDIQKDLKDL

[6] = test system: A673; test: Cytotoxicity against human A673 cells assessed as reduction in cell viability after 48 hrs by CellTiter-Glo assay; format: functional, cell-based; conditions: A673, 48 h
[7] = target: T1, L-lactate dehydrogenase A chain; test: Inhibition of LDHA in human A673 cells assessed as decrease in lactate production incubated for 2 hrs by lactate oxidase-coupled fluorescence based assay; format: cell-based
[8] = test system: MIA PaCa-2; test: Cytotoxicity against human MIA PaCa-2 cells assessed as reduction in cell viability after 48 hrs by CellTiter-Glo assay; format: functional, cell-based; conditions: MIA PaCa-2, 48 h

inhibition [1]	IC50 [2] [nM]	IC50 [3] [nM]	IC50 [4] [nM]	inhibition [5]	IC50 [7] [nM]	IC50 ([2]; mia paca-2) [nM]	IC50 ([7]; a673) [nM]	SMILES	IC50 [6] [nM]	IC50 [8] [nM]
inactive	487	90	17	Active	527			Cc1cnc(C#Cc2cccc(-c3nn(-c4nc(C(=O)O)cs4)c(CC4CC4)c3Cc3ccc(S(N)(=O)=O)c(F)c3)c2)s1	309	360
inactive	286	134	154	Active	345			NS(=O)(=O)c1ccc(Cc2c(-c3cccc(C#Cc4ccc(C(F)F)s4)c3)nn(-c3nc(C(=O)O)cs3)c2CC2CC2)cc1F	528	528
inactive	417	84	33	Active	364			Cc1cnc(C#Cc2cccc(-c3nn(-c4nc(C(=O)O)cs4)c(CCC4CC4)c3Cc3ccc(S(N)(=O)=O)c(F)c3)c2)s1	180	173
inactive	720	38	43	Active	713			Cc1ncc(C#Cc2cccc(-c3nn(-c4nc(C(=O)O)cs4)c(CC4CC4)c3Cc3ccc(S(N)(=O)=O)c(F)c3)c2)s1	532	641
inactive	1140	189	9	Active	1600			Cn1cc(C#Cc2cc(-c3nn(-c4nc(C(=O)O)cs4)c(CC4CC4)c3Cc3ccc(S(N)(=O)=O)c(F)c3)ccc2F)cn1	593	619
inactive	417	95	52	Active	547			Cc1ccc(C#Cc2cccc(-c3nn(-c4nc(C(=O)O)cs4)c(CCC4CC4)c3Cc3ccc(S(N)(=O)=O)c(F)c3)c2)o1	137	137
inactive		101	13	Active		1180	1170	Cc1nc(C#Cc2cccc(-c3nn(-c4nc(C(=O)O)cs4)c(CC4CC4)c3Cc3ccc(S(N)(=O)=O)c(F)c3)c2)cs1	347	471
inactive	203	179	385	Active	296			CC(C)c1ccc(C#Cc2cccc(-c3nn(-c4nc(C(=O)O)cs4)c(CC4CC4)c3Cc3ccc(S(N)(=O)=O)c(F)c3)c2)s1	528	590
inactive	657	95	87	Active	494			Cc1cc(C#Cc2cccc(-c3nn(-c4nc(C(=O)O)cs4)c(CC4CC4)c3Cc3ccc(S(N)(=O)=O)c(F)c3)c2)cs1	359	332
inactive	408	113	167	Active	218			NS(=O)(=O)c1ccc(Cc2c(-c3cccc(C#Cc4ccc(Cl)s4)c3)nn(-c3nc(C(=O)O)cs3)c2CC2CC2)cc1F	452	556

More lines, now with the values behind:

SMILES	inhibition [1]	IC50 [2] [nM]	IC50 [3] [nM]	IC50 [4] [nM]	inhibition [5]	IC50 [7] [nM]	IC50 ([2]; mia paca-2) [nM]	IC50 ([7]; a673) [nM]	IC50 [6] [nM]	IC50 [8] [nM]
CC#Cc1cc(-c2nn(-c3nc(C(=O)O)cs3)c(CC3CC3)c2Cc2ccc(S(N)(=O)=O)c(F)c2)ccc1F	inactive	450	119	11	Active	505			332	322
NS(=O)(=O)c1ccc(Cc2c(-c3cccc(-c4ccccc4)c3)nn(-c3nc(C(=O)O)cs3)c2CC2CC2(F)F)cc1 (stereo unspecified)	inactive	1720	501	25	Active	1420			4640	10700
CCCCC#Cc1cc(-c2nn(-c3nc(C(=O)O)cs3)c(CC3CC3)c2Cc2ccc(S(N)(=O)=O)c(F)c2)ccc1F	inactive	298	106	50	Active	405			773	845
NS(=O)(=O)c1ccc(Cc2c(-c3ccc(F)c(C#CC(F)F)c3)nn(-c3nc(C(=O)O)cs3)c2CC2CC2)cc1F	inactive	741	163	15	Active	937			1480	1330
NS(=O)(=O)c1ccc(Cc2c(-c3cccc(-c4ccccc4)c3)nn(-c3nc(C(=O)O)cs3)c2CC2CC2)cc1F	inactive	867	150	25	Active	613			1140	3380
CC(C)CC#Cc1cc(-c2nn(-c3nc(C(=O)O)cs3)c(CC3CC3)c2Cc2ccc(S(N)(=O)=O)c(F)c2)ccc1F	inactive	487	89	54	Active	284			935	909
NS(=O)(=O)c1ccc(Cc2c(-c3ccc(F)c(C#CC4CC4)c3)nn(-c3nc(C(=O)O)cs3)c2CC2CC2)cc1F	inactive	554	100	9	Active	695			132	323
NS(=O)(=O)c1ccc(Cc2c(-c3ccc(F)c(C#CC4CCC4)c3)nn(-c3nc(C(=O)O)cs3)c2CC2CC2)cc1F	inactive	428	133	23	Active	378			593	573
Cc1ccc(/C=C/c2cccc(-c3nn(-c4nc(C(=O)O)cs4)c(CC4CC4)c3Cc3ccc(S(N)(=O)=O)c(F)c3)c2)s1	inactive	331	158	52	Active	357			452	471
NS(=O)(=O)c1ccc(Cc2c(-c3ccc(F)c(C#Cc4cccs4)c3)nn(-c3nc(C(=O)O)cs3)c2CC2CC2)cc1F	inactive	307	89	32	Active	438			265	268
NS(=O)(=O)c1ccc(Cc2c(-c3ccc(F)c(C#CCC4CCCO4)c3)nn(-c3nc(C(=O)O)cs3)c2CC2CC2)cc1F (stereo unspecified)	inactive	937	178	9	Active	933			1380	1220
NS(=O)(=O)c1ccc(Cc2c(-c3ccc(F)c(/C=C/C4CC4)c3)nn(-c3nc(C(=O)O)cs3)c2CC2CC2)cc1F	inactive	231	134	15	Active	320			833	837
NS(=O)(=O)c1ccc(Cc2c(-c3ccc(F)c(-c4ccccc4)c3)nn(-c3nc(C(=O)O)cs3)c2CC2CC2)cc1	inactive	1220	401	23	Active	835			2650	8450
NS(=O)(=O)c1ccc(Cc2c(-c3ccc(F)c(C#CCC4CC4)c3)nn(-c3nc(C(=O)O)cs3)c2CC2CC2)cc1F	inactive	259	89	31	Active	234			1020	1030
CCC#Cc1cc(-c2nn(-c3nc(C(=O)O)cs3)c(CC3CC3)c2Cc2ccc(S(N)(=O)=O)c(F)c2)ccc1F	inactive	470	112	14	Active	487			716	662
NS(=O)(=O)c1ccc(Cc2c(-c3cccc(-c4ccccc4)c3)nn(-c3nc(C(=O)O)cs3)c2CC(F)(F)F)cc1	inactive	19400	15800	274	Active	9720			148	3170
COCC#Cc1cc(-c2nn(-c3nc(C(=O)O)cs3)c(CC3CC3)c2Cc2ccc(S(N)(=O)=O)c(F)c2)ccc1F	inactive	525	119	8	Active	769			1220	1090
